Activity calls are given as the source filed them. No cut-off for these calls is given here. Where a SMILES comes first, the peptide text is derived from it.
Legend:
[1] = Binding affinity to HCV envelope glycoprotein E2 by surface plasmon resonance assay; parameters: species or system Hepacivirus hominis
Method in brief: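 Surface plasmon resonance on a Biacore 1000 measured binding of E2 protein to the peptides. K_on and K_off were calculated from the association and dissociation phases of the best-fitted binding curves.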

Hepacivirus hominis [2] = test: Inhibition of HCV envelope glycoprotein E2 to human Huh 7.5.1 cells after 1 hr by flow cytometry relative to control
Method in brief: (§1)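 E2 protein (0.25 μg) was preincubated with peptide (250 nM, or a concentration series), 120 nM CD81, 50 IU heparin, or combinations in 100 μl PBS for 1 h at 37°C. The mix was added to 1 × 10⁶ Huh-7.5.1 cells for 30 min at 37°C. Cell-bound E2 was stained with anti-E2 polyclonal and PE anti-rabbit IgG and measured by flow cytometry. Percent inhibition was calculated (means ± SEM, 3–4 experiments).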

Hepatitis C virus [3] = test: Antiviral activity against HCV 2a JFH-1 in human Huh 7.5.1 cells assessed as inhibition of viral infection at 100 to 500 nM after 4 hrs by immunofluorescence staining; type: functional, organism-based; conditions: Hepacivirus hominis, in the assay text read “after overnight incubation” for “after 4 hrs”
Method in brief: (§2)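 Cells were washed and E2 was read out in two ways. Western blot used anti-E2 with β-actin as the internal control. Immunofluorescence used 4% paraformaldehyde fixation, rabbit anti-E2 with FITC anti-rabbit IgG for 4 h, and PI nuclear stain. Mean fluorescence was measured by confocal microscopy (means ± SEM, three experiments).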

[4] = test system: Hepatitis C virus subtype 1a; test: Binding affinity to HCV 1a envelope glycoprotein E2
Method in brief: (§3)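 HepG2 cells stably expressing E1E2 of genotypes 1–6 were established by G418 selection, with parental HepG2 as control. E2 of each genotype was detected with the selected peptide (means ± SEM, three independent experiments).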

[5] = test system: Hepatitis C virus subtype 2a; test: Binding affinity to HCV 2a envelope glycoprotein E2; method in brief: as §3
CT26 [6] = test: Inhibition of HCV envelope glycoprotein E2 to […] cells expressing CD81 after 1 hr by flow cytometry; type: cell-based; conditions: Hepacivirus hominis
Hepacivirus hominis [7] = test: Binding affinity to HCV GST-tagged envelope glycoprotein E2 after 1 hr by ELISA
Method in brief: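 Indirect ELISA on wells coated with 0.3 nM E2-GST or GST (4°C, 7 h) and blocked with 2% BSA (37°C, 2 h). Biotin-labelled peptide at various concentrations was added for 30 min at 37°C, then HRP-streptavidin (1:1,000) for 1 h at 37°C. Signal was developed with o-phenylenediamine and read at 450 nm.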

Hepatitis C virus JFH-1 = test: Binding affinity to HCV 2a JFH-1 viral particle after 1 hr by indirect ELISA
Method in brief: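 Wells were coated with 3 × 10⁵ JFH-1 HCVcc particles per well in carbonate buffer pH 9.6 (7 h, 4°C) and blocked with 1% BSA at 4°C overnight. Control culture medium served as comparison. Biotin-labelled peptide at different concentrations was incubated 30 min at 37°C, followed by HRP-streptavidin (1:1,000) for 1 h at 37°C. Signal was developed with o-phenylenediamine and read at A450 (triplicates; six experiments).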

Hepatitis C virus [8] = test: Binding affinity to HCV in virus infected patient serum after 1 hr by sandwich ELISA; conditions: Hepacivirus hominis
Method in brief: (§4)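 Sandwich ELISA with wells coated with 0.3 nM peptide and blocked with 2% BSA at 4°C overnight. Serum (100 μl) from HCV antibody/RNA-positive patients (n = 50) or negative healthy donors (n = 55) was incubated 30 min at 37°C. Captured particles were detected with rabbit anti-E2 polyclonal (1:150, 1 h, 37°C), then HRP-labelled reagent, read at A450, and analysed by a nonparametric method.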

Hepatitis C virus [9] = test: Binding affinity to HCV in […] healthy human serum after 1 hr by sandwich ELISA; type: cell-free; conditions: Hepacivirus hominis; method in brief: as §4
CT26 [10] = test: Inhibition of HCV envelope glycoprotein E2 to […] cells expressing SR-B1 after 1 hr by flow cytometry; type: cell-based; conditions: Hepacivirus hominis
CT26 [11] = test: Inhibition of HCV envelope glycoprotein E2 to […] cells expressing CLDN1 after 1 hr by flow cytometry; type: cell-based; conditions: Hepacivirus hominis
CT26 [12] = test: Inhibition of HCV envelope glycoprotein E2 to […] cells expressing OCLN after 1 hr by flow cytometry; type: cell-based; conditions: Hepacivirus hominis
Hepacivirus hominis [13] = test: Inhibition of HCV envelope glycoprotein E2 to human Huh 7.5.1 cells after 1 hr by flow cytometry; method in brief: as §1
Hepatitis C virus [14] = test: Antiviral activity against HCV 2a JFH-1 in human Huh 7.5.1 cells assessed as inhibition of viral infection at 100 to 500 nM after 4 hrs by Western blotting; type: functional, organism-based; conditions: Hepacivirus hominis; method in brief: as §2
Hepatitis C virus [15] = test: Antiviral activity against HCV 2a JFH-1 in human Huh 7.5.1 cells cytoplasm assessed as inhibition of viral infection at 100 to 500 nM after 4 hrs by immunofluorescence staining; type: functional, organism-based; conditions: Hepacivirus hominis; method in brief: as §2
Hepatitis C virus [16] = test: Antiviral activity against HCV 2a JFH-1 in human Huh 7.5.1 cells cytoplasm assessed as inhibition of viral infection at 100 to 500 nM after 4 hrs by RT-PCR analysis; type: functional, organism-based; conditions: Hepacivirus hominis, in the assay text read “after overnight incubation” for “after 4 hrs”
Method in brief: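 Huh-7.5.1 cells (4.5 × 10⁵/well) were co-cultured overnight at 37°C with 200 μl (7 × 10⁷ copies) of JFH-1 HCVcc and peptide at different final concentrations. After washing in DEPC-PBS, total RNA was extracted with Trizol and reverse transcribed. Intracellular HCV RNA was quantified by real-time PCR using 5′ NCR primers and normalized to GAPDH mRNA (means ± SEM, three experiments).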

Hepatitis C virus [17] = test: Binding affinity to HCV 1b envelope glycoprotein E2; conditions: Hepatitis C virus subtype 1b; method in brief: as §3
[18] = test system: Hepatitis C virus subtype 3a; test: Binding affinity to HCV 3a envelope glycoprotein E2; method in brief: as §3
[19] = test system: Hepatitis C virus subtype 5a; test: Binding affinity to HCV 5a envelope glycoprotein E2; method in brief: as §3
[20] = test system: Hepatitis C virus subtype 6a; test: Binding affinity to HCV 6a envelope glycoprotein E2; method in brief: as §3
[21] = test system: Hepatitis C virus subtype 4a; test: Binding affinity to HCV 4a envelope glycoprotein E2; method in brief: as §3
Hepacivirus hominis [22] = test: Ratio of binding affinity for HCV 1a envelope glycoprotein E2 to binding affinity for HCV 3a envelope glycoprotein E2; method in brief: as §3
Hepacivirus hominis [23] = test: Ratio of binding affinity for HCV 1a envelope glycoprotein E2 to binding affinity for HCV 4a envelope glycoprotein E2; method in brief: as §3
Hepacivirus hominis [24] = test: Ratio of binding affinity for HCV 1a envelope glycoprotein E2 to binding affinity for HCV 5a envelope glycoprotein E2; method in brief: as §3
Hepacivirus hominis [25] = test: Ratio of binding affinity for HCV 1a envelope glycoprotein E2 to binding affinity for HCV 6a envelope glycoprotein E2; method in brief: as §3
Hepacivirus hominis [26] = test: Ratio of binding affinity for HCV 1b envelope glycoprotein E2 to binding affinity for HCV 3a envelope glycoprotein E2; method in brief: as §3
Hepacivirus hominis [27] = test: Ratio of binding affinity for HCV 1b envelope glycoprotein E2 to binding affinity for HCV 4a envelope glycoprotein E2; method in brief: as §3
Hepacivirus hominis [28] = test: Ratio of binding affinity for HCV 1b envelope glycoprotein E2 to binding affinity for HCV 5a envelope glycoprotein E2; method in brief: as §3
Hepacivirus hominis [29] = test: Ratio of binding affinity for HCV 1b envelope glycoprotein E2 to binding affinity for HCV 6a envelope glycoprotein E2; method in brief: as §3
Hepacivirus hominis [30] = test: Ratio of binding affinity for HCV 2a envelope glycoprotein E2 to binding affinity for HCV 3a envelope glycoprotein E2; method in brief: as §3
Hepacivirus hominis [31] = test: Ratio of binding affinity for HCV 2a envelope glycoprotein E2 to binding affinity for HCV 4a envelope glycoprotein E2; method in brief: as §3
Hepacivirus hominis [32] = test: Ratio of binding affinity for HCV 2a envelope glycoprotein E2 to binding affinity for HCV 5a envelope glycoprotein E2; method in brief: as §3
Hepacivirus hominis [33] = test: Ratio of binding affinity for HCV 2a envelope glycoprotein E2 to binding affinity for HCV 6a envelope glycoprotein E2; method in brief: as §3

CC[C@H](C)[C@H](NC(=O)[C@@H](NC(=O)[C@H](CC(C)C)NC(=O)[C@@H](NC(=O)[C@H](CO)NC(=O)[C@@H](N)CC(C)C)C(C)C)C(C)C)C(=O)N[C@@H](CO)C(=O)N[C@@H](CCSC)C(=O)N[C@@H](Cc1ccccc1)C(=O)N[C@@H](CC(N)=O)C(=O)N[C@@H](C)C(=O)N[C@H](C(=O)O)C(C)C (H-LSVLVISMFNAV-OH)
Kd [1]: Not Active | cell-bound E2 remaining (Hepacivirus hominis [2]): 30%

CSCC[C@H](NC(=O)[C@@H](NC(=O)[C@H](CC(C)C)NC(=O)[C@@H]1CCCN1C(=O)[C@H](Cc1c[nH]c2ccccc12)NC(=O)[C@H](CC(N)=O)NC(=O)[C@H](CCCNC(=N)N)NC(=O)[C@H](Cc1cnc[nH]1)NC(=O)[C@H](CCCNC(=N)N)NC(=O)[C@H](C)NC(=O)[C@@H](N)CCSC)C(C)C)C(=O)N[C@H](C(=O)O)C(C)C (H-MARHRNWPLVMV-OH)
Activity (Hepatitis C virus [3]): Dose-dependent effect | Activity [4]: Active | Activity [5]: Active | inhibition (CT26 [6]): Active | Kd ([1]; read-out: Kd): 0.019 µM | Activity (Hepacivirus hominis [7]): Dose-dependent effect | Activity (Hepatitis C virus JFH-1): Dose-dependent effect | Activity (Hepatitis C virus [8]): Active | Activity (Hepatitis C virus [9]): inactive | inhibition (CT26 [10]): inactive | inhibition (CT26 [11]): inactive | inhibition (CT26 [12]): inactive | inhibition (Hepacivirus hominis [13]): Dose-dependent effect | Activity (Hepatitis C virus [14]): Dose-dependent effect | Activity (Hepatitis C virus [15]): Active | Activity (Hepatitis C virus [16]): Active | Activity (Hepatitis C virus [17]): Active | Activity [18]: Active | Activity [19]: Active | Activity [20]: Active | Activity [21]: Active | Ratio (Hepacivirus hominis [22]): 2 | Ratio (Hepacivirus hominis [23]): 2 | Ratio (Hepacivirus hominis [24]): 2 | Ratio (Hepacivirus hominis [25]): 2 | Ratio (Hepacivirus hominis [26]): 2 | Ratio (Hepacivirus hominis [27]): 2 | Ratio (Hepacivirus hominis [28]): 2 | Ratio (Hepacivirus hominis [29]): 2 | Ratio (Hepacivirus hominis [30]): 2 | Ratio (Hepacivirus hominis [31]): 2 | Ratio (Hepacivirus hominis [32]): 2 | Ratio (Hepacivirus hominis [33]): 2

CC[C@H](C)[C@H](NC(=O)[C@H](C)NC(=O)[C@@H](N)CCSC)C(=O)NCC(=O)N1CCC[C@H]1C(=O)N[C@@H](Cc1ccc(O)cc1)C(=O)N1CCC[C@H]1C(=O)N[C@@H](C)C(=O)N[C@@H](CS)C(=O)NCC(=O)N[C@@H](CO)C(=O)NCC(=O)O (H-MAIGPYPACGSG-OH)
Kd ([1]; read-out: Kd): 0.043 µM | cell-bound E2 remaining (Hepacivirus hominis [2]): 7% | inhibition (Hepacivirus hominis [13]): Dose-dependent effect

N=C(N)NCCC[C@H](NC(=O)CNC(=O)[C@H](Cc1ccccc1)NC(=O)CN)C(=O)N[C@@H](Cc1ccc(O)cc1)C(=O)N[C@@H](CCCNC(=N)N)C(=O)N[C@@H](CCCNC(=N)N)C(=O)N[C@@H](Cc1cnc[nH]1)C(=O)NCC(=O)N[C@@H](CO)C(=O)N1CCC[C@H]1C(=O)N[C@@H](Cc1c[nH]c2ccccc12)C(=O)O (H-GFGRYRRHGSPW-OH)
Kd ([1]; read-out: Kd): 0.05 µM | cell-bound E2 remaining (Hepacivirus hominis [2]): 32%

Source: ChEMBL document CHEMBL1687759, “Functional selection of hepatitis C virus envelope E2-binding Peptide ligands by using ribosome display” (Antimicrob Agents Chemother, 2010)
